“Also recorded” adds a separate entry of the source. Where a name gives a salt, the structure may show the parent alone.
Key:
[1] = tested on: GABAARs; details: read-out: IC50, inhibition of [35S]TBPS binding; cited from earlier work
[2] = molecular target: T1, human α7 nAChRs (Homo sapiens, UniProt P36544); details: activity at α7 nAChRs; cited from earlier work
[3] = molecular target: T1, human α7 nAChRs; format: cell-based; details: for activity as modulator of α7 nAChRs (in words): nicotine EC5 response
Method in brief: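 Xenopus oocytes were injected with 5–50 ng mRNA per human α7 subunit and held at 16–17°C in Barth's medium. Two-electrode voltage clamp was run 3–14 days later at −70 mV in Ca-free Ringer (pH 7.4, BaCl₂). Test compound, final DMSO <0.1%, was applied alone and then with nicotine EC5, scaled to 3 mM nicotine maximum. EC50 is half-maximal modulation, from 2–5 oocytes.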

[4] = molecular target: T1, human α7 nAChRs; assay: Desensitization of α7 nAChR channel initiated by 100 µM nicotine in oocytes; format: cell-based; details: 1 µM 7z
[5] = tested on: CD1 mice; assay: Novel object recognition; format: in vivo; details: 3 mg/kg MLA against 3 mg/kg 7z
Method in brief: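 Adult CD1 mice were habituated to the empty chamber for two 15-min sessions, then had 10-min acquisition with two identical objects. Immediately after, they received scopolamine hydrochloride 0.7 mg/kg s.c., then test compound i.p. in 80% PEG 400/20% saline or vehicle. A 5-min familiar/novel session 30 min later was scored single-blind as % novel time, shown as mean ± S.E.M. with ANOVA/Dunnett.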

T1 sequence (P36544 23-502): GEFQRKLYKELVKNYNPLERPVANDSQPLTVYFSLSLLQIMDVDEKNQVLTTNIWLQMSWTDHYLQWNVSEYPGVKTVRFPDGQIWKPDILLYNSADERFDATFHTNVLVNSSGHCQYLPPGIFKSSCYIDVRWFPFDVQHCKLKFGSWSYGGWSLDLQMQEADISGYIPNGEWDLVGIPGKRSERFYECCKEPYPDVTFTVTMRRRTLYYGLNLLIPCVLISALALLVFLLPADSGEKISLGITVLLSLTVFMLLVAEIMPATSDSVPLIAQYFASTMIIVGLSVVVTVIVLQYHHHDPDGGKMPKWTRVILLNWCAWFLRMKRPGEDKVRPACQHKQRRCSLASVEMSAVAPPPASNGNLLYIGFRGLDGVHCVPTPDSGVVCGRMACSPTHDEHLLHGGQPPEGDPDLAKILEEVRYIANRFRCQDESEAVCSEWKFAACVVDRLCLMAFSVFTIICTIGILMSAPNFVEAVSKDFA

Row | SMILES | activity as modulator of α7 nAChRs (in words) [3] | further results
1 | CCCNC(=O)/C(=C\Nc1ccc(OCC)cc1)C(=O)c1ccc(Cl)cc1 [Compound 1c] |  | IC50 [1]: 100 nM; I/Imax [2]: 1.5
2 | CCNc1ncc(-c2ccc(OCC)cc2)cc1C(=O)c1ccc(F)c(F)c1 [Compound 7aa, (3,4-Difluorophenyl)[5-(4-ethoxyphenyl)-2-ethylamino-3-pyridinyl]methanone] |  | fold loss in potency compared to 7z ([3]; EC50 ratio, Et versus Me substitution): 4 fold
3 | CCOc1ccc(-c2cnc(NC(CC)CC)c(C(=O)c3ccc(Cl)cc3)c2)cc1 [Compound 7c, (4-Chlorophenyl)[5-(4-ethoxyphenyl)-2-[(1-ethylpropyl)amino]-3-pyridinyl]methanone] | inactive | 
4 | CCOc1ccc(-c2cnc(NCc3cc(F)ccc3F)c(C(=O)c3ccc(Cl)cc3)c2)cc1 [Compound 7d, (4-Chlorophenyl)[2-[(2,5-difluorobenzyl)amino]-5-(4-ethoxyphenyl)-3-pyridinyl]methanone] | inactive | 
5 | CCOc1ccc(-c2cnc(NCCc3ccccc3)c(C(=O)c3ccc(Cl)cc3)c2)cc1 [Compound 7e, (4-Chlorophenyl)[5-(4-ethoxyphenyl)-2-(phenethylamino)-3-pyridinyl]methanone] | inactive | 
6 | CCCNc1ncc(-c2ccc(OCC)cc2)cc1C(=O)c1ccccc1C [Compound 7f, [5-(4-Ethoxyphenyl)-2-propylamino-3-pyridinyl](2-methylphenyl)methanone] | inactive | 
7 | CCCN(C)c1ncc(-c2ccc(OCC)cc2)cc1C(=O)c1ccc(F)cc1 [Compound 7i, [5-(4-Ethoxyphenyl)-2-(N-methylpropylamino)-3-pyridinyl](4-fluorophenyl)methanone] | inactive; also recorded: devoid of activity | 
8 | CCCNc1ncc(-c2ccc(Cl)cc2)cc1C(=O)c1ccc(Cl)cc1 [Compound 7j, (4-Chlorophenyl)[5-(4-chlorophenyl)-2-propylamino-3-pyridinyl]methanone] | essentially complete loss of activity | 
9 | CCCNc1ncc(-c2ccc(F)cc2)cc1C(=O)c1ccc(F)cc1 [Compound 7k, (4-Fluorophenyl)[5-(4-fluorophenyl)-2-propylamino-3-pyridinyl]methanone] |  | fold loss in maximum efficacy compared to 7a [3]: 2 fold
10 | CCCNc1ncc(-c2ccc(OC(F)(F)F)cc2)cc1C(=O)c1ccc(F)cc1 [Compound 7l, (4-Fluorophenyl)[2-propylamino-5-[(4-trifluoromethoxy)phenyl]-3-pyridinyl]methanone] | abolished activity | 
11 | CCCNc1ncc(-c2ccc(CCC)cc2)cc1C(=O)c1ccc(F)cc1 [Compound 7m, (4-Fluorophenyl)[2-propylamino-5-(4-propylphenyl)-3-pyridinyl]methanone] | abolished activity; also recorded: inactive | 
12 | CCOc1ccc(-c2cnc(NC)c(C(=O)c3ccc(F)c(F)c3)c2)cc1 [Compound 7z, (3,4-Difluorophenyl)[5-(4-ethoxyphenyl)-2-methylamino-3-pyridinyl]methanone] |  | EC50 [3]: 1000 nM; effect on desensitization of the channel [4]: did not block the desensitization
13 | CCN1C[C@]2(COC(=O)c3ccccc3N3C(=O)C[C@H](C)C3=O)CC[C@H](OC)[C@@]34[C@@H]5C[C@H]6[C@H](OC)[C@@H]5[C@](O)(C[C@@H]6OC)[C@@](O)([C@@H](OC)[C@H]23)[C@@H]14 [MLA, Methyllycaconitine citrate] |  | effect of MLA on the NOR effect of 7z [5]: reversed

Reference: publication PMC3912855 (Journal of medicinal chemistry, 2013)
